Experimental findings from ChEMBL document CHEMBL3272089, “Synthesis and antitumor activity of dihydro-5-azacytidine, a hydrolytically stable analogue of 5-azacytidine” (J Med Chem, 1977) are described below.

SMILES strings stand for the structures.

Series [1] deals with P388. The experiment in a line: Antitumor activity against mouse P388 cells allografted in ip dosed mouse assessed as change in body weight at optimal dose administered qd from day 1 to day 9 post tumor implantation measured on day 5 relative to control. The series is classed as functional. The essentials: (§1)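 Mice bearing tumour cells implanted ip (intracerebrally in the IC-L1210 system) got compound in 0.9% saline ip on the stated schedule, or orally to nonfasting animals in the PO-L1210 system. Day-1 dosing, per day, or every 6 h counted from implantation. The value is the difference in average body weight change (g) on day 5 between the optimal-dose group (T) and controls (C).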

In series [2] the test system is L1210. The experiment in a line: Antitumor activity against mouse L1210 cells allografted in ip dosed mouse assessed as dose required for maximal activity administered every 6 hrs on day 1, 5 and 9 post tumor implantation. It counts as functional. An outline of the steps: (§2)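 Tumour cells were implanted ip (intracerebrally for IC-L1210), with the compound given in 0.9% saline ip, or orally to nonfasting mice in PO-L1210. Dose–response series each halved the preceding dose, expressed as mg/kg per injection. Activity was read as % increase in life-span (% ILS) over untreated controls, and from this the minimum, optimal and maximum active doses were taken.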

Series [3] has as its system L1210. Description: Antitumor activity against mouse L1210 cells allografted in po dosed mouse assessed as change in body weight at optimal dose administered qd from day 1 to day 9 post tumor implantation measured on day 5 relative to control. The series is classed as functional. The essentials:
as §1

Series [4] relates to Mus musculus. The experiment in a line: Toxicity in ip dosed mouse allografted with mouse L1210 cells assessed as dose required for optimal activity administered qd from day 1 to day 9 post intracerebral tumor implantation. The series is classed as organism-based. As to conditions: in vivo. An outline of the steps: as §2
In another series the test system is B16. The experiment in a line: Antitumor activity against mouse B16 cells allografted in ip dosed mouse assessed as change in body weight at optimal dose administered qd from day 1 to day 9 post tumor implantation measured on day 5 relative to control. It counts as functional. The essentials:
as §1

For series [5], the system named is L1210. Description: Antitumor activity against mouse L1210 cells allografted in ip dosed mouse assessed as dose required for minimal activity administered qd from day 1 to day 9 post tumor implantation. It counts as functional. As to conditions: read-out: MED. The essentials:
as §2

The subject of series [6] is P388. Description: Antitumor activity against mouse P388 cells allografted in ip dosed mouse assessed as dose required for maximal activity administered qd from day 1 to day 9 post tumor implantation. The series is classed as functional. The essentials:
as §2

For series [7], the system named is L1210. Description: Antitumor activity against mouse L1210 cells allografted in ip dosed mouse assessed as change in body weight at optimal dose administered qd on day 1 post tumor implantation measured on day 5 relative to control. The series is classed as functional. The essentials:
as §1

Series [8] has as its system P388. Description: Antitumor activity against mouse P388 cells allografted in ip dosed mouse assessed as increase in life span at optimal dose administered qd from day 1 to day 9 post tumor implantation relative to control. The series is classed as functional.
The test system of series [9] is L1210. Description: Antitumor activity against mouse L1210 cells allografted in ip dosed mouse assessed as change in body weight at optimal dose administered qd from day 1 to day 9 post intracerebral tumor implantation measured on day 5 relative to control. The series is classed as functional. The essentials:
as §1

The subject of series [10] is L1210. The experiment in a line: Antitumor activity against 5-azacytidine-resistant mouse L1210 cells allografted in ip dosed mouse assessed as increase in life span at optimal dose administered qd from day 1 to day 9 post tumor implantation relative to control. It counts as functional. The essentials:
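An L1210 subline resistant to 5-azacytidine (L1210/AZA) was implanted ip in mice. Drug given ip in 0.9% saline, dose-response in twofold steps, dose in mg/kg per injection. % ILS over untreated control survival at the optimal dose. Test minus control body-weight change on day 5.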

Series [11] can be described thus: Therapeutic index, ratio of toxicity in ip dosed mouse allografted with mouse L1210 cells assessed as highest dose required for 40% increase in life span to antitumor activity against mouse L1210 cells allografted in ip dosed mouse assessed as lowest dose required for 40% increase in life span. The series is classed as organism-based. The note with it: in vivo, read-out: TI. An outline of the steps:
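L1210 cells implanted ip in mice. Drug in 0.9% saline given ip once daily on days 1-9 (QD1-9), dose-response with each dose half of the next higher. % ILS measured against untreated controls. Dose-response data were pooled from five QD1-9 experiments. TI = highest dose giving 40% ILS ÷ lowest dose giving 40% ILS.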

Series [12] deals with L1210. Description: Antitumor activity against mouse L1210 cells allografted in ip dosed mouse assessed as change in body weight at optimal dose administered qd on day 1, 5 and 9 post tumor implantation measured on day 5 relative to control. It counts as functional. The essentials: as §1
Series [13] relates to L1210. The experiment in a line: Antitumor activity against mouse L1210 cells allografted in ip dosed mouse assessed as increase in life span at optimal dose administered every 6 hrs on day 1, 5 and 9 post tumor implantation relative to control. It counts as functional. The essentials:
(§3)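 L1210 leukemia cells implanted ip in mice. Drug given ip in 0.9% saline: day 1 only (QD1); days 1, 5, 9 (Q4D); every 6 h on days 1, 5, 9 (Q4D(Q6H)); or days 1-9 (QD1-9). Dose-response run in twofold steps, dose in mg/kg per injection. % ILS versus untreated controls at the optimal dose. Toxicity taken as test minus control body-weight change on day 5.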

Series [14] relates to L1210. The experiment in a line: Antitumor activity against mouse L1210 cells allografted in ip dosed mouse assessed as dose required for maximal activity administered qd from day 1 to day 9 post tumor implantation. It counts as functional. The essentials:
as §2

For series [15], the system named is L1210. Description: Antitumor activity against mouse L1210 cells allografted in ip dosed mouse assessed as change in body weight at optimal dose administered qd from day 1 to day 9 post tumor implantation measured on day 5 relative to control. It counts as functional. The essentials:
as §1

The subject of series [16] is Mus musculus. The experiment in a line: Toxicity in ip dosed mouse allografted with mouse P388 cells assessed as dose required for optimal activity administered qd from day 1 to day 9 post tumor implantation. As to conditions: in vivo. The series is classed as organism-based. An outline of the steps:
as §2

In series [17] the test system is L1210. The experiment in a line: Antitumor activity against mouse L1210 cells allografted in ip dosed mouse assessed as dose required for minimal activity administered every 6 hrs on day 1, 5 and 9 post tumor implantation. The series is classed as functional. As to conditions: read-out: MED. The essentials:
as §2

The test system of series [18] is L1210. The experiment in a line: Antitumor activity against mouse L1210 cells allografted in ip dosed mouse assessed as dose required for minimal activity administered qd on day 1, 5 and 9 post tumor implantation. The series is classed as functional. The note with it: 24 h, read-out: MED. The essentials:
as §2

For series [19], the system named is L1210. Description: Antitumor activity against mouse L1210 cells allografted in ip dosed mouse assessed as dose required for minimal activity administered qd on day 1 post tumor implantation. As to conditions: 24 h, read-out: MED. The series is classed as functional. The essentials:
as §2

For series [20], the system named is Mus musculus. Description: Toxicity in po dosed mouse allografted with mouse L1210 cells assessed as dose required for optimal activity administered qd from day 1 to day 9 post tumor implantation. As to conditions: in vivo. The series is classed as organism-based. The essentials:
as §2

Series [21] in a line: Therapeutic index, ratio of toxicity in ip dosed mouse allografted with mouse L1210 cells assessed as optimal dose required for maximum increase in life span to antitumor activity against mouse L1210 cells allografted in ip dosed mouse assessed as lowest dose required for 40% increase in life span. The note with it: in vivo, read-out: TI. The series is classed as organism-based. The essentials: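 Mice tumored ip with L1210 and treated ip on days 1-9 (QD1-9) with drug in 0.9% saline, using serial twofold dose dilutions. Survival gain over untreated controls was expressed as % ILS. Dose-response relationships came from five QD1-9 experiments. TI = optimal dose for maximum % ILS ÷ lowest dose giving 40% ILS.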

In series [22] the test system is Mus musculus. The experiment in a line: Toxicity in ip dosed mouse allografted with mouse B16 cells assessed as dose required for optimal activity administered qd from day 1 to day 9 post tumor implantation. The series is classed as organism-based. As to conditions: in vivo. The essentials:
as §2

The test system of series [23] is L1210. Description: Antitumor activity against mouse L1210 cells allografted in ip dosed mouse assessed as increase in life span at optimal dose administered qd on day 1 post tumor implantation relative to control. It counts as functional. The essentials: as §3

What is called ILS is how much longer treated animals lived than controls. Consider `Nc1ncn([C@@H]2O[C@H](CO)[C@@H](O)[C@H]2O)c(=O)n1` [AZACITIDINE], for which the Activity in the series on P388 [1] is -4.3 g; in the series on L1210 [3] it was -4.1 g; in the series on Mus musculus [4], 0.75 mg/kg; in the series with B16 it was 1.5 g; in the series with L1210 [7], -3.8 g; with L1210 [9], -0.5 g. For the same molecule, the Activity in the series with L1210 [12] was -1.5 g; with L1210 [15], -3 g; in the series with Mus musculus [16], 3 mg/kg; in the series with Mus musculus [20], 12.5 mg/kg; with Mus musculus [22], 3 mg/kg. Also, the MAD with L1210 [2] turned out to be 5 mg/kg; in the series with P388 [6] it was 3 mg/kg; in the series on L1210 [14], 3.13 mg/kg. Also, the minimal effective dose in the series with L1210 [5] is 0.75 mg/kg; with L1210 [17] it was 1.25 mg/kg; with L1210 [18] it was 5 mg/kg; in the series with L1210 [19], 12.5 mg/kg. Further, the ILS in the series on P388 [8] came to 127%; in the series on L1210 [10] it was 0%; in the series with L1210 [13] it was 126%; in the series on L1210 [23], 73%. Besides, the selectivity ratio came out at 14 in [11] and 7.5 in series [21].
As to `Cl.NC1=NC(=O)N([C@@H]2O[C@H](CO)[C@@H](O)[C@H]2O)CN1`, the Activity in the series with P388 [1] is -4.3 g; with L1210 [3], -4.4 g; in the series on Mus musculus [4], 100 mg/kg; in the series with B16 it was -3.3 g; in the series with L1210 [7], -3.1 g; with L1210 [9], -1.9 g. Moreover, the Activity was -4.3 g in the series on L1210 [12]; -3.9 g with L1210 [15]; 100 mg/kg with Mus musculus [16]; 400 mg/kg in the series on Mus musculus [20]; 100 mg/kg in the series with Mus musculus [22]. The MAD with L1210 [2] is 150 mg/kg; in the series on P388 [6] it was 200 mg/kg; in the series on L1210 [14] it was 200 mg/kg. The minimal effective dose is 3.13 mg/kg in the series with L1210 [5], 9.4 mg/kg in the series on L1210 [17], 12.5 mg/kg with L1210 [18] and 300 mg/kg in the series on L1210 [19]. Further, the ILS with P388 [8] stood at 85%; with L1210 [10], 0%; in the series on L1210 [13], 68%; with L1210 [23], 34%. The selectivity ratio was 40 in series [11] and 10 in series [21].
